Measurements reported in ChEMBL document CHEMBL1124346 (J Med Chem, 1989).

Assays:
[1] = target: T1, D(2) dopamine receptor (Rattus norvegicus, UniProt P61169); test: Binding activity against dopamine receptor D2 in rat brain, using [3H]spiperone as the radioligand; type: tissue-based
Outline: (§1)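 Rat striatal membranes; [3H]spiperone 0.95–1.4 nM final, with 40 nM ketanserin in all tubes to mask 5HT-2 sites. Buffer 50 mM Tris-HCl pH 7.4 with 120 mM NaCl, 5 mM KCl, 2 mM CaCl2, 1 mM MgCl2; 37 °C.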

[2] = target: T2, D(1A) dopamine receptor (Rattus norvegicus, UniProt P18901); test: Binding activity against Dopamine receptor D1 in rat brain, using [3H]SCH-23390 as the radioligand; type: tissue-based
T2 sequence (P18901 whole entry): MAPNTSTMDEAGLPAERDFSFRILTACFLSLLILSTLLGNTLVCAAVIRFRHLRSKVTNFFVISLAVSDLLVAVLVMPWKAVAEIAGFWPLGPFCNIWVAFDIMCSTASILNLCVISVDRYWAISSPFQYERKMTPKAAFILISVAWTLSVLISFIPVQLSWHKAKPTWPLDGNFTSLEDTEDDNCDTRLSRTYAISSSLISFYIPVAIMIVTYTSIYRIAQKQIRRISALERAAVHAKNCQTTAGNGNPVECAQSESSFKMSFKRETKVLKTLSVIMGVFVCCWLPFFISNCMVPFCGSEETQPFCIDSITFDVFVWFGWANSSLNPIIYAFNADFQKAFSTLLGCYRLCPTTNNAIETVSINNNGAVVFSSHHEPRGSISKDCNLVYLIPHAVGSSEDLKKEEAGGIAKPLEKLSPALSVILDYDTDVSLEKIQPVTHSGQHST

[3] = target: Muscarinic acetylcholine receptor; test: Binding activity against muscarinic acetylcholine receptor in rat brain using [3H]QNB as the radioligand; type: tissue-based
[4] = target: T1, D(2) dopamine receptor; test: Binding activity against dopamine D2 receptor in rat brain, using [3H]spiperone as the radioligand
[5] = target: T2, D(1A) dopamine receptor; test: Binding activity against dopamine D1 receptor in rat brain, using [3H]SCH-23390 as the radioligand; type: tissue-based
Outline: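 Rat striatum homogenized in 50 mM Tris-HCl pH 7.4 with 5 mM MgSO4, washed and resuspended in 200 vol. Incubated with [3H]SCH 23390 0.45–0.76 nM final, 37 °C, 30 min; nonspecific binding with 1 μM SCH 23390.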

[6] = target: Muscarinic acetylcholine receptor; test: Binding activity against muscarinic receptor in rat brain using [3H]QNB as the radioligand; type: tissue-based
[7] = target: T1, D(2) dopamine receptor; test: Binding activity against Dopamine receptor D2 in rat brain, using [3H]spiperone as the radioligand; type: tissue-based; outline: as §1

T1 sequence (P61169 whole entry): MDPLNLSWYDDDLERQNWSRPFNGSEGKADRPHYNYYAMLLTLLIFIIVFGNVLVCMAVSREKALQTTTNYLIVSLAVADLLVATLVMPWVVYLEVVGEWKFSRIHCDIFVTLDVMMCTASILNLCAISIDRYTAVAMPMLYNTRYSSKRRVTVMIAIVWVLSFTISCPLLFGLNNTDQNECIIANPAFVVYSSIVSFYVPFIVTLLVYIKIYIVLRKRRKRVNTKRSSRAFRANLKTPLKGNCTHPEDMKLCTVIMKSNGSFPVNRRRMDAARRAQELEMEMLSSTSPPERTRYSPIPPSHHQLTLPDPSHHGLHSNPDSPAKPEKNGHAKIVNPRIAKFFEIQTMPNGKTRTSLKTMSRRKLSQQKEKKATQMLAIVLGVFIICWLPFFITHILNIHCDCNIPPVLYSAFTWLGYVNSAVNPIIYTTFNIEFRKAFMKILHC

IC50 [1]	IC50 [2]	IC50 [3]	IC50 [4]	IC50 [5]	IC50 [6]	IC50 [7]	SMILES
6.97 µM	305 nM	2600 nM					C/C=C1/c2ccccc2C=C(N2CCN(C)CC2)c2ccccc21
			> 10 µM	895 nM			CN1CCN(C2=Nc3ccccc3Nc3ccccc32)CC1
2.65 µM	74 nM	1020 nM					CC1c2ccccc2C=C(N2CCN(C)CC2)c2ccccc21 (stereo unspecified)
				63 nM	55 nM	218 nM	CN1CCN(C2=Nc3ccccc3Nc3ccc(Cl)cc32)CC1 [ISOCLOZAPINE]
